Tests used:
Type in all cases: functional
[1] = test system: MDA-MB-468; test: Cytotoxicity against human MDA-MB-468 cells assessed as cell growth at 10 uM after 48 hrs by SRB assay; conditions: MDA-MB-468, 48 h, read-out: Activity
In short: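 First stage of the NCI 60 human tumour cell line screen: a single dose is tested against every line. Cell growth is read as cellular protein by sulforhodamine B colorimetry after 48 h of drug exposure, with reference to a time-zero control and to untreated plates.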

[2] = test system: HT-29; test: Cytotoxicity against human HT-29 cells assessed as cell growth at 10 uM after 48 hrs by SRB assay; conditions: HT-29, 48 h, read-out: Activity
[3] = test system: A498; test: Cytotoxicity against human A498 cells assessed as growth inhibition after 48 hrs by SRB assay
In short: (§1)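 NCI 60-cell-line five-dose screen at […]. Drug exposure was 48 h, followed by sulforhodamine B protein staining. GI50, TGI and LC50 were calculated against a time-zero control and untreated plates, with dose–response curves plotted from log10 concentration.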

[4] = (§2) Cytotoxicity against human OVCAR5 cells assessed as growth inhibition after 48 hrs by SRB assay; conditions: OVCAR-5, 48 h
In short: (§3)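 NCI 60-cell-line screen, five-dose stage: each cell line exposed for 48 h to five concentrations spanning five log steps; cellular protein measured by sulforhodamine B colorimetry. A time-zero cell control and plates without drug are used to derive GI50, TGI and LC50 from log-concentration dose-response curves.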

[5] = test system: OVCAR-5; test: as §2; in short: as §3
[6] = (§4) Cytotoxicity against human EKVX cells assessed as growth inhibition after 48 hrs by SRB assay; in short: as §1
[7] = test system: EKVX; test: as §4; in short: as §1
[8] = test system: SF-268; test: Cytotoxicity against human SF268 cells assessed as growth inhibition after 48 hrs by SRB assay; in short: as §3
[9] = test system: SNB-19; test: Cytotoxicity against human SNB19 cells assessed as growth inhibition after 48 hrs by SRB assay
In short: (§5)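 NCI 60-cell-line screen, two stages. Five-dose testing at […]. Cellular protein measured by sulforhodamine B colorimetry after 48 h drug exposure. A time-zero control and drug-free plates are used to derive GI50, TGI and LC50 from dose-response curves plotted as log10 concentration per cell line.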

[10] = test system: Malme-3M; test: Cytotoxicity against human MALME-3M cells assessed as growth inhibition after 48 hrs by SRB assay; in short: as §1
[11] = test system: SK-MEL-2; test: Cytotoxicity against human SK-MEL-2 cells assessed as growth inhibition after 48 hrs by SRB assay; in short: as §3
[12] = (§6) Cytotoxicity against human UO31 cells assessed as growth inhibition after 48 hrs by SRB assay; conditions: UO-31, 48 h; in short: as §5
[13] = test system: UO-31; test: as §6; in short: as §5
[14] = test system: T47D; test: Cytotoxicity against human T47D cells assessed as growth inhibition after 48 hrs by SRB assay; in short: as §5
[15] = test system: A549; test: Cytotoxicity against human A549 cells assessed as growth inhibition after 48 hrs by SRB assay; in short: as §1
[16] = test system: K562; test: Cytotoxicity against human K562 cells assessed as growth inhibition after 48 hrs by SRB assay; in short: as §1
[17] = test system: HL-60(TB); test: Cytotoxicity against human HL-60(TB) cells assessed as growth inhibition after 48 hrs by SRB assay
In short: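 NCI 60-cell panel five-concentration stage (0.01, 0.1, 1, 10, 100) in HL-60(TB). Cellular protein was measured by sulforhodamine B colorimetry after 48 h of exposure. A time-zero cell control and untreated plates allowed calculation of GI50, TGI and LC50. These were read from log10 concentration dose-response curves.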

[18] = test system: DU-145; test: Cytotoxicity against human DU145 cells assessed as growth inhibition after 48 hrs by SRB assay; in short: as §1
[19] = test system: MDA-MB-435; test: Cytotoxicity against human MDA-MB-435 cells assessed as growth inhibition after 48 hrs by SRB assay; in short: as §3
[20] = test system: HCT-116; test: Cytotoxicity against human HCT116 cells assessed as growth inhibition after 48 hrs by SRB assay; in short: as §1
[21] = test system: MOLT-4; test: Cytotoxicity against human MOLT4 cells assessed as growth inhibition after 48 hrs by SRB assay; in short: as §3
[22] = test system: UACC-62; test: Cytotoxicity against human UACC62 cells assessed as growth inhibition after 48 hrs by SRB assay; in short: as §5
[23] = test system: RXF 393; test: Cytotoxicity against human RXF393 cells assessed as growth inhibition after 48 hrs by SRB assay; in short: as §3
[24] = test system: SF-539; test: Cytotoxicity against human SF539 cells assessed as growth inhibition after 48 hrs by SRB assay; in short: as §3
[25] = test system: NCI-H23; test: Cytotoxicity against human NCI-H23 cells assessed as growth inhibition after 48 hrs by SRB assay; in short: as §3
[26] = test system: UACC-257; test: (§7) Cytotoxicity against human UACC257 cells assessed as growth inhibition after 48 hrs by SRB assay; in short: as §5
[27] = as §7; conditions: UACC-257, 48 h; in short: as §5
[28] = test system: SK-OV-3; test: Cytotoxicity against human SKOV3 cells assessed as growth inhibition after 48 hrs by SRB assay; in short: as §3
[29] = test system: OVCAR-3; test: Cytotoxicity against human OVCAR3 cells assessed as growth inhibition after 48 hrs by SRB assay; in short: as §3

O=C1c2ccccc2C(=O)c2c1ccc1[nH]c(=S)[nH]c21
87.7%: growth at 10 µM [1]
104%: growth at 10 µM [2]

CCCSc1nc2ccc3c(c2[nH]1)C(=O)c1ccccc1C3=O
2.65 µM: GI50 ([23]; RXF 393, 48 h)
5.78 µM: GI50 ([22]; UACC-62, 48 h)
37.6 µM: TGI ([29]; OVCAR-3, 48 h)
active: growth inhibition (GI) [3] Dose-dependent effect | growth inhibition (GI) [5] Dose-dependent effect | growth inhibition (GI) [7] Dose-dependent effect | growth inhibition (GI) [8] Dose-dependent effect | growth inhibition (GI) [9] Dose-dependent effect | growth inhibition (GI) [10] Dose-dependent effect | growth inhibition (GI) [11] Dose-dependent effect | growth inhibition (GI) [13] Dose-dependent effect | growth inhibition (GI) [14] Dose-dependent effect | growth inhibition (GI) [15] Dose-dependent effect | growth inhibition (GI) [16] Dose-dependent effect | growth inhibition (GI) [17] Dose-dependent effect | growth inhibition (GI) [18] Dose-dependent effect | growth inhibition (GI) [19] Dose-dependent effect | growth inhibition (GI) [20] Dose-dependent effect | growth inhibition (GI) [21] Dose-dependent effect | growth inhibition (GI) [22] Dose-dependent effect | growth inhibition (GI) [23] Dose-dependent effect | growth inhibition (GI) [24] Dose-dependent effect | growth inhibition (GI) [25] Dose-dependent effect | growth inhibition (GI) [26] Dose-dependent effect | growth inhibition (GI) [28] Dose-dependent effect | growth inhibition (GI) [29] Dose-dependent effect
3.06 µM: GI50 ([20]; HCT-116, 48 h)
3.71 µM: GI50 ([8]; SF-268, 48 h)
36.4 µM: GI50 ([16]; K562, 48 h)
13.9 µM: GI50 ([3]; A498, 48 h)
70.2 µM: TGI [12]
68.4 µM: GI50 ([17]; HL-60, 48 h)
8.1 µM: TGI ([23]; RXF 393, 48 h)
58.1 µM: GI50 [4]
3.07 µM: GI50 ([24]; SF-539, 48 h)
64.9 µM: GI50 [6]
3.22 µM: GI50 ([28]; SK-OV-3, 48 h)
15.9 µM: GI50 ([11]; SK-MEL-2, 48 h)
20.5 µM: TGI ([28]; SK-OV-3, 48 h)
9.35 µM: GI50 ([9]; SNB-19, 48 h)
6.37 µM: GI50 ([15]; A549, 48 h)
4.27 µM: GI50 [10]
2.66 µM: GI50 [14]
> 100 µM: TGI ([3]; A498, 48 h) | CC50 ([3]; A498, 48 h, read-out: LC50 (the source's name)) | LC50 [4] | TGI [4] | LC50 [6] | TGI [6] | LC50 (concentration killing 50% of cells relative to time zero) ([8]; SF-268, 48 h) | TGI ([8]; SF-268, 48 h) | LC50 ([9]; SNB-19, 48 h) | TGI ([9]; SNB-19, 48 h) | TGI [10] | CC50 ([10]; read-out: LC50 (the source's name)) | LC50 (50% lethal concentration) ([11]; SK-MEL-2, 48 h) | TGI ([11]; SK-MEL-2, 48 h) | LC50 [12] | LC50 [14] | TGI [14] | LC50 (concentration killing 50% of cells) ([15]; A549, 48 h) | TGI ([15]; A549, 48 h) | TGI ([16]; K562, 48 h) | CC50 ([16]; K562, 48 h, read-out: LC50 (the source's name)) | LC50 ([17]; HL-60, 48 h) | TGI ([17]; HL-60, 48 h) | GI50 ([18]; DU-145, 48 h) | TGI ([18]; DU-145, 48 h) | CC50 ([18]; DU-145, 48 h, read-out: LC50 (the source's name)) | GI50 ([19]; MDA-MB-435, 48 h) | LC50 ([19]; MDA-MB-435, 48 h) | TGI ([19]; MDA-MB-435, 48 h) | LC50 ([20]; HCT-116, 48 h) | TGI ([20]; HCT-116, 48 h) | GI50 ([21]; MOLT-4, 48 h) | LC50 (50% lethal concentration) ([21]; MOLT-4, 48 h) | TGI ([21]; MOLT-4, 48 h) | LC50 ([22]; UACC-62, 48 h) | TGI ([22]; UACC-62, 48 h) | CC50 ([23]; RXF 393, 48 h, read-out: LC50 (the source's name)) | CC50 ([24]; SF-539, 48 h, read-out: LC50 (the source's name)) | LC50 ([25]; NCI-H23, 48 h) | TGI ([25]; NCI-H23, 48 h) | GI50 [27] | LC50 [27] | TGI [27] | LC50 (concentration killing 50% of cells present at time zero) ([28]; SK-OV-3, 48 h) | LC50 (50% lethal concentration) ([29]; OVCAR-3, 48 h)
32 µM: TGI ([24]; SF-539, 48 h)
2.53 µM: GI50 [12]
75.1%: growth at 10 µM [2]
3.97 µM: GI50 ([29]; OVCAR-3, 48 h)
48 µM: GI50 ([25]; NCI-H23, 48 h)
